The values that follow come from ChEMBL document CHEMBL1828569, “Cyclopentane-1,3-dione: a novel isostere for the carboxylic acid functional group. Application to the design of potent thromboxane (A2) receptor antagonists” (J Med Chem, 2011).

Data set [1] addresses T1, Thromboxane A2 receptor (Mus musculus, UniProt P30987).
T1 sequence (P30987 whole entry): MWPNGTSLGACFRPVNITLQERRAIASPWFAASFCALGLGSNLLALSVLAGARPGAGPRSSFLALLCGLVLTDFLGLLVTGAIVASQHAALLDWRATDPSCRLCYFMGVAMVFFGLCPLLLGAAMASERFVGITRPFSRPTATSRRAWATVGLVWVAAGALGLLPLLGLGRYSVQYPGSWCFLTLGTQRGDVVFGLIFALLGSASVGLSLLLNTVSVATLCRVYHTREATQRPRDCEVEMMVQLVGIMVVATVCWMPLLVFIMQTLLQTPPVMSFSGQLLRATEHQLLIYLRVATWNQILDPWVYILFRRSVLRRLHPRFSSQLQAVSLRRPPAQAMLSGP
Nature of the data set: Antagonist activity at mouse prostanoid TP receptor expressed in QBI-HEK 293A cells assessed as inhibition of […]-induced increase in inositol monophosphate after 1 hr by time-resolved fluorescence assay. The format is functional, cell-based, HEK293. The method in brief:
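QBI-HEK 293A cells stably transfected with human or mouse TP receptor cDNA, seeded at 10 000 cells/well and grown 16 h at 37 °C. Cells were preincubated 15 min at 37 °C with antagonist at varying concentrations in Hepes-buffered saline containing 50 mM LiCl, pH 7.4. I-BOP was then added at 1.6 nM for 1 h. IP1 was measured by HTRF (Tb anti-IP1 cryptate/D2-IP1, 1 h at 25 °C) as the 665/620 nm ratio.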

In data set [2] the target is T2, Thromboxane A2 receptor (Homo sapiens, UniProt P21731).
T2 sequence (P21731 whole entry): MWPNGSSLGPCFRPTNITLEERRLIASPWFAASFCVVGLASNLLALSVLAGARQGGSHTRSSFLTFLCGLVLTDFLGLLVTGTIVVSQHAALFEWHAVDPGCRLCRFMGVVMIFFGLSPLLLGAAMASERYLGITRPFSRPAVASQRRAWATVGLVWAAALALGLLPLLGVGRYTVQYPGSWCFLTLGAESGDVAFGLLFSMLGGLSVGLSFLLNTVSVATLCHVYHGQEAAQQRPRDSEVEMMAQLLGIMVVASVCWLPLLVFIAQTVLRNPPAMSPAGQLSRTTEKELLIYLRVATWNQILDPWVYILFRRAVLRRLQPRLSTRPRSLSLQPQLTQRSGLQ
Nature of the data set: Displacement of [3H]SQ-29548 from human prostanoid TP receptor expressed in QBI-HEK 293A cells after 2 hrs by scintillation proximity assay. The format is cell-based, HEK293. A general note: In a radioligand displacement assay an active substance lowers the binding of a labelled ligand.

Data set [3] concerns the target T1, Thromboxane A2 receptor. Nature of the data set: Displacement of [3H]SQ-29548 from mouse prostanoid TP receptor expressed in QBI-HEK 293A cells after 2 hrs by scintillation proximity assay. The format is cell-based, HEK293. The method in brief:
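Membranes from QBI-HEK 293A cells stably expressing mouse TP receptor. Cells were harvested in PBS/1 mM EDTA, homogenized in 20 mM Hepes/1 mM EGTA/0.5 mM DTT with protease inhibitors, spun at 1000g and then 21 000 rpm, and the pellet resuspended in Hepes/EGTA/100 mM NaCl. Antagonist at 10 concentrations, 62.5 μg membrane, 100 μg PVT-WGA SPA beads and 20 nM [3H]SQ29,548 in 50 mM Tris, 4 mM CaCl2, 0.1% ascorbate, pH 7.5, 2 h at 25 °C.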

Data set [4] addresses T2, Thromboxane A2 receptor.
The nature of data set [5]: Dissociation constant, pKa of the compound by pH metric method. The class given is physicochemical.
Data set [6] is described as follows: Octanol-phosphate buffer partition coefficient, log P of the compound by pH metric method. The class given is physicochemical.
Data set [7] in a line: Lipophilicity, log D of the compound at pH 7.4 by pH metric method. The conditions noted are these: buffer. The class given is physicochemical.
Data set [8] in a line: Solubility of the compound in acetonitrile at 10 uM after 2 hrs by spectrophotometry. The class given is physicochemical.

For the compound `O=S(=O)(NCCc1cccc(CCCO)c1)c1ccc(Cl)cc1`, the IC50 (usually the concentration that gives 50% inhibition) in data set [1] stood at 1630 nM; in data set [4], 15.1 µM. Further, the Kd (usually the free concentration of one partner at which half of the binding sites on the other are occupied at equilibrium, for simple one-to-one binding) was over 10000 nM in data set [2] and 10000 nM in data set [3].

As to `O=C1C=C(O)CC1`, the pKa (in general, the pH at which an ionisable group is half protonated) in data set [5] stood at 4.2.

Take `CC1=C(O)CCC1=O`: the pKa in data set [5] is 4.47.

Regarding `O=C1C=C(O)CC1Cc1ccc(Br)cc1` (centres undefined), the pKa in data set [5] amounted to 3.96. In data set [6], the logP (as a rule, the decadic logarithm of the partition coefficient of the neutral form, usually between octanol and water) is 3.02. The logD (usually lipophilicity at a set pH, counting ionised and neutral species) in data set [7] was -0.42. The solubility result in data set [8] was “soluble”.

Regarding `CC1=C(O)CC(Cc2ccc(Br)cc2)C1=O` (centres undefined), the pKa in data set [5] came to 4.24. For the same compound, in data set [6], the logP was 3.28. In data set [7], this compound came in with a logD of 0.11. Further, the solubility result in data set [8] is listed as “soluble”.

With `O=C1CCC(O)=C1Cc1ccc(Br)cc1`, the pKa in data set [5] came to 4.2. Moreover, the logP in data set [6] was 3.01. The logD in data set [7] was -0.19. Further, in data set [8], the solubility entry is “soluble”.

The compound `O=C(O)CCc1ccc(Br)cc1` registered a pKa in data set [5] of 4.33. In data set [6], this compound came in with a logP of 3. This compound also showed a logD in data set [7] of 0.01. Also, the solubility entry in data set [8] is given as “soluble”.

Take `Brc1ccc(Cc2nn[nH]n2)cc1`: the pKa in data set [5] was determined as 4.62. In data set [6], the lipophilicity (logP) is 2.21. The same compound registered a logD in data set [7] of -0.42. The solubility result in data set [8] was “soluble”.

In the case of `O=S(=O)(NCCc1cccc(CCc2nnn[nH]2)c1)c1ccc(Cl)cc1`, the results for the IC50 in data set [1] and in data set [4] were 8 nM and 0.064 µM, respectively. Further, the Kd in data set [2] was 331 nM; in data set [3], 19 nM.

As to `O=c1c(O)c(NCc2cccc(CCNS(=O)(=O)c3ccc(Cl)cc3)c2)c1=O`, the IC50 turned out to be 91 nM in data set [1] and 0.377 µM in data set [4]. Further, the Kd in data set [2] was found to be 359 nM; in data set [3] it was 17 nM.

For the compound `O=C1CCC(O)=C1Cc1cccc(CCNS(=O)(=O)c2ccc(Cl)cc2)c1`, the values for the Kd in data set [2] and in data set [3] were 11400 nM and 1200 nM, respectively. The IC50 in data set [4] is over 10 µM.

Turning to `O=C1CCC(O)=C1CCc1cccc(CCNS(=O)(=O)c2ccc(Cl)cc2)c1`, the IC50 in data set [4] was over 10 µM.

`O=C1C=C(O)C(Cc2cccc(CCNS(=O)(=O)c3ccc(Cl)cc3)c2)C1` (centres undefined): the Kd in data set [2] was 203 nM; in data set [3], 11 nM.

On to `CC1=C(O)C(Cc2cccc(CCNS(=O)(=O)c3ccc(Cl)cc3)c2)CC1=O` (centres undefined), for which the Kd came to 328 nM in data set [2] and 26 nM in data set [3].

On to `CC1=C(OCC(C)C)CC(Cc2cccc(CCNS(=O)(=O)c3ccc(Cl)cc3)c2)C1=O` (centres undefined), for which the IC50 in data set [4] was over 10 µM.

`O=C(O)CCc1cccc(CCNS(=O)(=O)c2ccc(Cl)cc2)c1` had a Kd in data set [3] of 26 nM.
